Assay results of several laboratories.
Each line is one published result; the experiments were not run side by side.
HSP90B1: Endoplasmin (HSP90B1, Canis lupus familiaris, UniProt P41148)
TYK2 JH2: Non-receptor tyrosine-protein kinase TYK2, JH2 (TYK2, Homo sapiens, UniProt P29597)
MTOR: Serine/threonine-protein kinase mTOR (MTOR, Homo sapiens, UniProt P42345)
SMARCA2 bromodomain: SWI/SNF-related matrix-associated actin-dependent regulator of chromatin subfamily A member 2, bromodomain (SMARCA2, Homo sapiens, UniProt P51531)

| SMILES | target | effect on | technique | notes | Kd [µM] |
| --- | --- | --- | --- | --- | --- |
| COCCOCCc1c(C)c2cc(OC)c(O)c(C=O)c2oc1=O | Serine/threonine-protein kinase/endoribonuclease IRE1 (Mus musculus, UniProt Q9EQY0, N772Y) | binding |  |  | 0.84 |
| COC(=O)c1c(O)cc(O)c(Cl)c1CCC(=O)Nc1nccs1 | HSP90B1 | ligand displacement | FP |  | 1.08 |
| COc1cc2c(Nc3ccc(NC(=O)c4ccccc4)cc3)ncnc2cc1OCCCN1CCOCC1 | Epidermal growth factor receptor (EGFR, Homo sapiens, UniProt P00533) | binding |  |  | > 10 |
| CC(C)Nc1ccnc(Nc2cccc(-c3cccnc3)c2)n1 | TYK2 JH2 | binding | competition with immobilised ligand |  | 0.21 |
| C=CC(=O)N1CCC(C(=O)NCC(=O)N2CCN(c3nc(-c4cnc(N)nc4C(F)F)nc(N4CCOCC4)n3)CC2)CC1 | MTOR | binding | competition with immobilised ligand |  | 0.032 |
| Cc1cc2nc3c(=O)[nH]c(=O)nc-3n(C[C@H](O)[C@H](O)[C@H](O)COP(=O)(O)OP(=O)(O)OC[C@H]3O[C@@H](n4cnc5c(N)ncnc54)[C@H](O)[C@@H]3O)c2cc1C | Heterogeneous nuclear ribonucleoprotein H (Homo sapiens, UniProt P31943) | binding |  | lysate | 0.053 |
| Cc1ncsc1-c1ccc(CNC(=O)[C@@H]2C[C@@H](O)CN2C(=O)[C@@H](NC(=O)C2(F)CC2)C(C)(C)C)c(OCCOCCOCCN2CCN(c3cc(-c4ccccc4O)nnc3N)CC2)c1 | SMARCA2 bromodomain | binding | SPR |  | 4.5 |
| COC(=O)c1c(O)cc(O)c(Cl)c1CCC(=O)Nc1ccccc1 | HSP90B1 | ligand displacement | FP |  | 20.5 |
| CCCN1CCN(c2ccc(-c3cncc(Cl)c3N3CCC4(CCNC4=O)CC3)cc2)CC1 | Protein kinase C delta type (PRKCD, Homo sapiens, UniProt Q05655) | cell-free assay |  | lysate | 3.47 |
| NCCS(=O)(=O)O | Cyclin-dependent kinase 6 (CDK6, Homo sapiens, UniProt Q00534) | binding |  |  | 0.143 |
| CCC(=O)N1CCC(C(=O)N(C)CC(=O)N2CCN(c3nc(-c4cnc(N)nc4C(F)F)nc(N4CCOCC4)n3)CC2)CC1 | MTOR | binding | competition with immobilised ligand |  | 0.054 |
| N=c1ccc2c(-c3ccc(C(=O)NCCCCCCn4cc(CCCC(=O)Nc5nc6ccc(Cl)cc6c6nc(-c7ccco7)nn56)nn4)cc3C(=O)O)c3ccc(N)c(S(=O)(=O)O)c3oc-2c1S(=O)(=O)O | Adenosine receptor A3 (ADORA3, Homo sapiens, UniProt P0DMS8) | binding | flow cytometry |  | 0.00515 |
| O=C1OC2(c3ccc(O)cc3Oc3cc(O)ccc32)c2ccccc21 | Lysozyme C (LYZ, Gallus gallus, UniProt P00698) | binding | fluorescence |  | 3.8 |
| COC(=O)c1c(O)cc(O)c(Cl)c1CCC(=O)Nc1ccccc1Cl | HSP90B1 | ligand displacement | FP |  | 1.85 |
| c1cncc(-c2cccc(Nc3nccc(NC4CCCCC4)n3)c2)c1 | TYK2 JH2 | binding | competition with immobilised ligand |  | 0.74 |
| Cc1ncsc1-c1ccc(CNC(=O)[C@@H]2C[C@H](O)CN2C(=O)[C@@H](NC(=O)C2(F)CC2)C(C)(C)C)c(OCCOc2ccc(CN3CCN(c4cc(-c5ccccc5O)nnc4N)CC3)cc2)c1 | SMARCA2 bromodomain | binding | SPR |  | 1.1 |
